One compound from ChEMBL document CHEMBL5344453, “Selective Recognition of c-KIT 1 G-Quadruplex by Structural Tuning of Heteroaromatic Scaffolds and Side Chains” (ACS Med Chem Lett, 2024) can be followed below.

Series [1] addresses Quadruplex DNA. In words: Binding affinity to G-quadruplex BCL-2 5-FAM-AGGGGCGGGCGCGGGAGGAAGGGGGCGGGAGCGGGGCTG-TAMRA-3 (unknown origin) assessed as dissociation constant by measuring thermogram by isothermal titration calorimetry (ITC) assay. In kind it is nucleic-acid assay. The gist of the method: (§1)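 ITC of ligand binding to folded G4 in 100 mM Tris-KCl buffer, pH 7.4. Kd and stoichiometry were obtained from the isothermal heat curve and binding isotherm.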
In general terms: Isothermal titration calorimetry measures the heat released or taken up as one component is titrated into another.

Series [2] has as its system K562. Description: Attenuation of proto-oncogene expression in human c-KIT-positive K562 cells assessed as reduction in BCL-2 oncogene expression at 6 uM measured after 24 hrs by qRT-PCR analysis relative to control. Type of series: functional. Put shortly:
(§2)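 K562 cells treated 24 h at two doses per ligand (3 and 6 μM, 5.5 and 11 μM; positive control 2 and 4 μM). c-KIT, c-MYC and BCL-2 mRNA measured by qRT-PCR and normalized to housekeeping gene 18s, relative to untreated control.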

Series [3] concerns Quadruplex DNA. In words: Binding affinity to G-quadruplex c-KIT1 5-FAM-GGGAGGGCGCTGGGAGGAGGG-TAMRA-3 (unknown origin) assessed as increase in melting temperature by CD spectra analysis. In kind it is nucleic-acid assay.
Series [4] relates to Quadruplex DNA. Description: Stabilization of G-quadruplex c-KIT1 5-FAM-GGGAGGGCGCTGGGAGGAGGG-TAMRA-3 (unknown origin) assessed as change in melting temperature at 1 uM incubated for 1 hr in dark condition by FRET-based melting assay. In kind it is nucleic-acid assay. The gist of the method: (§3)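 FRET melting of dual-fluorophore-tagged oligonucleotides (200 nM) in 60 mM potassium cacodylate buffer, pH 7.4, with ligand at 1 μM; ΔTm taken against the ligand-free oligonucleotide Tm as control.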

In another series the test system is MCF7. Description: Cytotoxicity against human MCF7 cells assessed as cell viability measured after 24 hrs by XTT formazan assay. Type of series: functional, cell-based. As to conditions: MCF7, 24 h. (Tetrazolium dyes change colour on reduction, which living cells bring about.)
The nature of series [5]: Reduction of BCL-2 oncogene expression in human K562 cells transfected with BCL-2 plasmid construct assessed as reduction in luciferase expression at 6 uM measured after 36 hrs by luciferase reporter assay. In kind it is functional. The gist of the method: (§4)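 K562 cells were transfected with luciferase plasmids carrying the c-KIT, c-MYC or BCL-2 promoter G4. They were then treated with ligand (3 and 6 μM or 5.5 and 11 μM), and relative luciferase expression was measured.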

Series [6] relates to Quadruplex DNA. In words: Stabilization of G-quadruplex c-MYC 5-FAM-TGGGGAGGGTGGGGAGGGTGGGGAAGG-TAMRA- 3 (unknown origin) assessed as change in melting temperature at 1 uM incubated for 1 hr in dark condition by FRET-based melting assay. In kind it is nucleic-acid assay. Put shortly:
as §3

Series [7] relates to Quadruplex DNA. In words: Stabilization of G-quadruplex VEGF 5-FAM-CGGGGCGGGCCGGGGGCGGGGT-TAMRA-3 (unknown origin) assessed as change in melting temperature at 1 uM incubated for 1 hr in dark condition by FRET-based melting assay. In kind it is nucleic-acid assay. The gist of the method: as §3
Series [8] has as its system K562. Description: Attenuation of proto-oncogene expression in human c-KIT-positive K562 cells assessed as reduction in c-KIT oncogene expression at 6 uM measured after 24 hrs by qRT-PCR analysis relative to control. In kind it is functional. The gist of the method:
as §2

In series [9] the target is Quadruplex DNA. In words: Binding affinity to G-quadruplex c-MYC 5-FAM-TGGGGAGGGTGGGGAGGGTGGGGAAGG-TAMRA-3 (unknown origin) assessed as dissociation constant by fluorescence spectroscopy assay. Type of series: nucleic-acid assay. The gist of the method: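 Fluorimetric titration of ligand held at 1.0 μM with increasing concentrations of G4 or dsDNA until saturation. Change in ligand fluorescence intensity was fitted for Kd. Run in 100 mM Tris-KCl buffer, pH 7.4.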

The subject of series [10] is Quadruplex DNA. In words: Stabilization of G-quadruplex c-KIT1 5-FAM-GGGAGGGCGCTGGGAGGAGGG-TAMRA-3 (unknown origin) assessed as change in melting temperature at 5 uM incubated for 1 hr in dark condition by FRET-based melting assay. Type of series: nucleic-acid assay. Put shortly: (§5)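 FRET melting of dual-fluorophore (FAM/TAMRA) tagged G-quadruplex (200 nM) in 60 mM potassium cacodylate, pH 7.4. The screen used 1 μM ligand; dose series used 1, 3, 5, 7 and 10 μM. ΔTm was taken against the Tm of the same oligonucleotide without ligand.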

Series [11] deals with K562. Description: Attenuation of proto-oncogene expression in human c-KIT-positive K562 cells assessed as reduction in c-MYC oncogene expression at 3 uM measured after 24 hrs by qRT-PCR analysis relative to control. Type of series: functional. Put shortly: as §2
For orientation: Quantitative PCR measures a nucleic acid by following its amplification.

The target in series [12] is Quadruplex DNA. Description: Binding affinity to G-quadruplex c-KIT1 5-FAM-GGGAGGGCGCTGGGAGGAGGG-TAMRA-3 (unknown origin) assessed as dissociation constant by isothermal titration calorimetry (ITC) assay. Type of series: nucleic-acid assay. Put shortly:
as §1

For series [13], the system named is Quadruplex DNA. Description: Stabilization of G-quadruplex VEGF 5-FAM-CGGGGCGGGCCGGGGGCGGGGT-TAMRA-3 (unknown origin) assessed as change in melting temperature at 10 uM incubated for 1 hr in dark condition by FRET-based melting assay. Type of series: nucleic-acid assay. The gist of the method: as §5
Series [14] deals with K562. In words: Induction of apoptosis in human K562 cells assessed as cell death at 3 uM incubated for 24 hrs by FITC-Annexin V and PI based flow cytometry relative to control. Type of series: functional. The gist of the method: (§6)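 K562 cells after ligand treatment dual-stained with annexin V and propidium iodide. Apoptotic cell populations (early and late) scored by flow cytometry dot plot analysis.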

The subject of series [15] is Quadruplex DNA. In words: Binding affinity to G-quadruplex c-KIT1 5-FAM-GGGAGGGCGCTGGGAGGAGGG-TAMRA-3 (unknown origin) assessed as stability by CD spectra analysis. In kind it is nucleic-acid assay.
The subject of series [16] is Quadruplex DNA. In words: Stabilization of G-quadruplex c-KIT1 5-FAM-GGGAGGGCGCTGGGAGGAGGG-TAMRA-3 (unknown origin) assessed as change in melting temperature at 7 uM incubated for 1 hr in dark condition by FRET-based melting assay. In kind it is nucleic-acid assay. Put shortly: as §5
Series [17] is described as follows: Cytotoxicity against HEK293 cells assessed as cell viability measured after 24 hrs by XTT formazan assay. As to conditions: human. In kind it is toxicity, cell-based.
The test system of series [18] is K562. Description: Induction of apoptosis in human K562 cells assessed as cell death at 6 uM incubated for 24 hrs by FITC-Annexin V and PI analysis relative to control. In kind it is functional. The gist of the method:
as §6

In series [19] the test system is Quadruplex DNA. Description: Stabilization of G-quadruplex c-KIT1 5-FAM-GGGAGGGCGCTGGGAGGAGGG-TAMRA-3 (unknown origin) assessed as change in melting temperature at 3 uM incubated for 1 hr in dark condition by FRET-based melting assay. In kind it is nucleic-acid assay. The gist of the method: as §5
The test system of series [20] is K562. Description: Attenuation of proto-oncogene expression in human c-KIT-positive K562 cells assessed as reduction in BCL-2 oncogene expression at 3 uM measured after 24 hrs by qRT-PCR analysis relative to control. Type of series: functional. Put shortly: as §2
For series [21], the system named is Quadruplex DNA. Description: Stabilization of calf thymus […] ds DNA 5-FAM-CAATCGGATCGAATTCGATCCGATTG-TAMRA-3 assessed as change in melting temperature at 1 uM incubated for 1 hr in dark condition by FRET-based melting assay. As to conditions: Bos taurus. In kind it is nucleic-acid assay. The gist of the method: as §3
Series [22] relates to Quadruplex DNA. Description: Stabilization of G-quadruplex h-TELO 5-FAM-TTGGGTTAGGGTTAGGGTTAGGGA-TAMRA-3 (unknown origin) assessed as change in melting temperature at 1 uM incubated for 1 hr in dark condition by FRET-based melting assay. Type of series: nucleic-acid assay. Put shortly: as §3
A short description of series [23]: Reduction of BCL-2 oncogene expression in human K562 cells transfected with BCL-2 plasmid construct assessed as reduction in luciferase expression at 3 uM measured after 36 hrs by luciferase reporter assay. Type of series: functional. The gist of the method:
as §4

Structures are written as SMILES. Calls of active or inactive are those of the source. No cut-off for these calls is given here.

One may read the Kd as the constant that tells how readily two partners part at equilibrium. By inhibition is commonly meant the relative decrease from the control value, in per cent. By ΔTm is commonly meant the shift of the melting midpoint relative to a reference. Usually IC50 stands for the point on the concentration scale where inhibition reaches its midpoint.

For `CN(C)CCCNC(=O)c1ccc(-n2cc(-c3ccc4[nH]c5ccccc5c4c3)nn2)cc1`, the values for the Kd at Quadruplex DNA [1], at Quadruplex DNA [9] and at Quadruplex DNA [12] were 10.8 µM, 2.7 µM and 1.6 µM, respectively. For the same compound, the inhibition at 6 µM in the series with K562 [2] worked out at 39%; in series [5], 15.8%; with K562 [8] it was 73%. Besides, the ΔTm in the series with Quadruplex DNA [3] worked out at 16 °C; with Quadruplex DNA [4], 20.1 °C; in the series on Quadruplex DNA [6] it was 3.2 °C; in the series on Quadruplex DNA [7], 3.5 °C; in the series on Quadruplex DNA [10], 25.5 °C; with Quadruplex DNA [13], 11.2 °C. Further, the ΔTm stood at 26.5 °C with Quadruplex DNA [16], 22.6 °C in the series with Quadruplex DNA [19], 0.7 °C with Quadruplex DNA [21] and 4.5 °C in the series with Quadruplex DNA [22]. Besides, the IC50 with MCF7 is 19.8 µM. Moreover, the inhibition at 3 µM in the series on K562 [11] worked out at 15%; in the series with K562 [20] it was 29%; in series [23], 7.8%. Further, the figures for the Activity in the series with K562 [14] and with K562 [18] were 35% and 63%, respectively. Further, in the series on Quadruplex DNA [15], the outcome was Active. In addition, the IC50 at 24 h in series [17] is above 50 µM.
